# Bioassay records deposited in PubChem BioAssay by several laboratories.
# An excerpt weighted towards active compounds, which were near 5.1% of everything screened.
# STAT1 act-1: STAT1 signaling activators, primary screen, cell-based, HTS, luciferase reporter; NIH 3T3 STAT1-luciferase reporter, IFN-gamma, luminescence; 100% = IFN-gamma alone, no compound; activation (% of control), % at 5.5 µM; 200,000 compounds, 2.6% hits; AID 932, 2007;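 active = activation above the screen-wide mean activation plus 3 SD, cut at about 130% in these data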;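 note: raw ratio to IFN-gamma control signal so 100% means no change and 0% no light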
# APP 5'UTR act: activators of APP 5'UTR luciferase reporter, primary screen, SH-SY5Y cells. SH-SY5Y APP 5'UTR luciferase reporter, luminescence; zero percent = DMSO vehicle wells. activation, % at 2 µM. 190,000 compounds, 1% hits;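 active = activation above a set limit, based on mean plus 3 SD of controls, cut at about 140% in these data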
# STAT1 blocker: STAT1 signaling inhibitors, primary screen, cell-based, HTS, luciferase reporter. NIH 3T3 STAT1-luciferase reporter, IFN-gamma, luminescence. AID 920, 2007. inhibition, % at 5.5 µM. 200,000 compounds, 0.35% hits;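 active = inhibition above a set limit, the mean inhibition across all tested compounds plus 3 SD, cut at about 34% in these data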;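 note: 0% = IFN-gamma with DMSO and 100% = IFN-gamma with 300 µM nifuroxazide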
# NF-kB expr up: activators of NF-kB expression in neurons, primary screen, cell-based, HTS. AID 1239, 2008. fold change at 12.5 µM. 190,000 compounds, 1.6% hits. human neuronal cells, NF-kB reporter expression; stronger effect = higher value; in the data active = fold change above about 3.3
# STAT3 inh: IL-6 driven STAT3 reporter inhibitors, primary screen, U3A cells, luciferase, luminescence, MLSCN library. IL-6 STAT3-luciferase reporter; host cell line lacks STAT1. inhibition, % at 5.5 µM. 190,000 compounds, 0.89% hits. AID 862, 2007;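 active = inhibition above the mean inhibition across all screened compounds plus 3 SD, cut at about 44% in these data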;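 note: 0% = DMSO only wells and 100% = 100 µM nifuroxazide control wells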
# STAT3 act-1: IL-6 driven STAT3 reporter potentiators, primary screen, U3A cells, luciferase, luminescence, MLSCN library; IL-6 STAT3-luciferase reporter; 100% = signal with IL-6 EC80 alone; activation (% of control), % at 5.6 µM; 190,000 compounds, 0.91% hits; AID 871, 2007;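 active = activation above the screen-wide mean of compound activation plus 3 SD, cut at about 130% in these data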;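 note: 0% = background luminescence of wells with medium and substrate only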
#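 Material: human U3A cells carrying STAT3-luciferase construct. Measured by: reporter luminescence signal. Timing: compound 1 h, then IL-6 6 h at 37 °C.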
# STAT3 act-2: STAT3 reporter potentiators, retest of hits, confirmation, U3A cells, luciferase, luminescence; potentiation (% of control), % at 5.7 µM; 1,200 compounds, 64% hits; AID 1267, 2008; IL-6 potentiation; U3A cells lack STAT1; 100 means same as IL-6 alone; shares compounds with STAT3 act-1;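 active = percent activation of the STAT3 luciferase reporter above a set limit taken from the earlier primary screen, cut at about 130% in these data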;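 note: 0% = background signal of medium plus substrate and 100% = median of IL-6 with DMSO wells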
# NFkB act STAT3ct: NF-kB reporter activators in human cells, counter-screen for STAT3 activator project; AID 1309, 2008; activation (% of control), % at 5.7 µM; shares compounds with STAT3 act-1; NF-kappaB reporter activation; 1,200 compounds, 11% hits; in the data active = activation above about 120%;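 note: reporter induced by TNF-alpha stimulation; 100% = median of stimulated DMSO wells and 0% = no signal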
# STAT1 act-2: STAT1 reporter activators, IFN-gamma induced, counter-screen for STAT3 activator project, cell-based, NIH 3T3, luciferase luminescence; activation (% of control), % at 5.7 µM; shares compounds with STAT3 act-1; AID 1318, 2008; NIH 3T3 STAT1-luciferase reporter; 1,200 compounds, 13% hits;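 active = activation above the solvent-only control well mean plus 3 SD, set per screening run, cut at about 120% in these data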;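 note: 100% = IFN-gamma with DMSO median signal so 100% means no change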
# * marks the source's active call; other numbers are inactive results; . = no result given.
SMILES,STAT1 act-1,APP 5'UTR act,STAT1 blocker,NF-kB expr up,STAT3 inh,STAT3 act-1,STAT3 act-2,NFkB act STAT3ct,STAT1 act-2
CC(C)OCCCNC(=S)NNC(=O)c1ccc(Cl)c(Cl)c1,112.4,8.2,-15.4,0.96,10.4,94.7,.,.,.
Cc1cc(C)n(-c2nc(C)nc3c2cnn3-c2ccccc2)n1,105.7,8.9,-6.3,1.19,-59.6,155.3*,150.7*,107.5,98.8
COc1cccc(CC2(CO)CCCN(Cc3cc4ccccc4[nH]3)C2)c1 (stereo unspecified),88.8,6.0,10.9,0.95,-49.6,147.8*,145.2*,100.0,88.9
Cc1cccc(-c2cc3nc4c(c(N5CCCC(O)C5)n3n2)CCC4)c1 (stereo unspecified),88.4,2.2,12.8,0.37,9.9,92.2,.,.,.
O=C(CSc1nncn1-c1cccnc1)N(c1ccccc1)c1ccccc1,103.0,5.4,-5.2,1.29,1.2,101.0,.,.,.
O=C(Nc1nccs1)c1c(O)c2cccc3c2n(c1=O)CCC3,93.9,3.8,5.3,1.03,-62.7,153.6*,167.4*,98.8,98.2
CCOc1ccc(C(=O)Nc2cccc(NC(=O)c3cccs3)c2)cc1[N+](=O)[O-],90.0,-9.6,11.2,0.53,9.7,91.5,.,.,.
COc1ccc(N(C(=O)c2ccco2)C(C(=O)NC2CCCCC2)c2cccs2)cc1OC (stereo unspecified),96.0,2.9,6.4,1.22,2.5,100.7,.,.,.
COC(=O)CCC(=O)Nc1cccc([N+](=O)[O-])c1,105.5,-1.3,-6.3,1.24,5.6,101.8,.,.,.
Cc1nn(C)c(C(=O)N2CCc3ccccc32)c1Cl,90.3,-8.6,10.7,.,-48.5,143.6*,113.3,101.7,93.0
Cc1c(NC(=O)COC(=O)c2ccc(F)c(S(=O)(=O)N3CCOCC3)c2)c(=O)n(-c2ccccc2)n1C,102.2,-8.6,-3.1,1.36,8.4,95.0,.,.,.
Cn1c(=O)c(/C=C/c2ccc(F)cc2)nc2ccccc21,119.8,38.3,-23.6,1.87,-51.2,152.3*,176.9*,119.8,128.6*
N/C(=N\OC(=O)C12CC3CC(CC(C3)C1)C2)c1ccccc1,100.8,-11.1,-0.9,1.48,-9.4,118.3,.,.,.
CC(Cl)c1cc(-c2ncc(C(F)(F)F)cc2Cl)no1 (stereo unspecified),110.8,15.4,-13.7,1.31,28.1,82.8,.,.,.
Cc1nn(-c2ccc(Cl)cc2)c(N)c1C(O)(CSc1nccn1C)C(F)(F)F (stereo unspecified),99.3,8.8,2.1,1.35,-47.3,143.2*,134.0*,102.8,99.5
COc1ccc(C2CC3(CC(C)(C)NC(=O)N3)Oc3cc(O)ccc32)cc1 (stereo unspecified),102.1,4.3,-2.2,1.18,-125.2,211.3*,176.3*,110.0,118.6
Cc1ccc(C(C2C(=O)CC(C)(C)CC2=O)C2C(=O)CC(C)(C)CC2=O)s1,100.2,6.1,-0.2,1.11,-8.2,111.6,.,.,.
N#Cc1ccsc1NC(=O)CSc1ncnc2ccccc12,84.8,-2.4,16.7,1.39,-50.4,147.5*,144.1*,98.9,78.5
CCC(=O)N(Cc1cc(=O)[nH]c2ccccc12)c1cccc(C)c1,103.1,11.8,-3.3,1,-47.8,142.4*,124.0,101.3,95.5
